In ChEMBL document CHEMBL1144104, “Antimicrobial and antitumor activities of mycosporulone” (J Nat Prod, 1999):
Converted amounts (≈) assume the structure as drawn.

Columns and labels:
Cryptococcus neoformans = assay: Antifungal activity against Cryptococcus neoformans 1 after 24 to 72 hrs by disk diffusion method; type: functional
Procedure, shortened: (§1)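 Yeasts grown on yeast extract 10 g, peptone 20 g and glucose 15 g per litre, pH 6.0, solidified with 1.5% agar and autoclaved 120 °C for 20 min. Cellulose-disk diffusion assay, with inhibition zone diameters recorded after 24-72 h of incubation, depending on the strain.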

Candida tropicalis = assay: Antifungal activity against amphotericin-resistant Candida tropicalis after 24 to 72 hrs by disk diffusion method; type: functional; procedure, shortened: as §1
Nakaseomyces glabratus = assay: Antifungal activity against Candida glabrata after 24 to 72 hrs by disk diffusion method; type: functional; procedure, shortened: as §1
PC-3 = assay: Cytotoxicity against human PC-3 cells after 5 days by MTT assay; type: functional; conditions: PC-3, 120 h, read-out: LD50 (the source's name)
Procedure, shortened: (§2)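 Inhibition of tumour cells (human MDA-MB 231 clonogenic cells, human prostatic adenocarcinoma PC3 and murine leukemia L-1210) was read by Mossmann-derived MTT colorimetric method. Taxol and doxorubicin were run as references.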

L1210 = assay: Cytotoxicity against mouse L1210 cells after 5 days by MTT assay; type: functional; conditions: L1210, 120 h, read-out: LD50 (the source's name); procedure, shortened: as §2
MDA-MB-231 = assay: Cytotoxicity against human MDA-MB-231 cells after 5 days by MTT assay; type: functional; conditions: MDA-MB-231, 120 h, read-out: LD50 (the source's name); procedure, shortened: as §2
Staphylococcus aureus [1] = assay: Antibacterial activity against penicillin-resistant Staphylococcus aureus after 24 to 72 hrs by disk diffusion method; type: functional
Procedure, shortened: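 Cellulose-disk agar diffusion; growth medium includes soya phytone 5 g and NaCl 5 g per litre distilled water, pH 7.2, with 1.5% agar, autoclaved 120 °C for 20 min. Inhibition zone diameters read after 24-72 h of incubation, depending on the target organism.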

Enterococcus faecalis = assay: Antibacterial activity against Streptococcus faecalis after 24 to 72 hrs by disk diffusion method; type: functional
Procedure, shortened: (§3)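 Paper-disk diffusion on agar plates. Cellulose disks carry crude EtOAc extract of the fungal culture filtrate; the extract is dried, then redissolved in 3 mL EtOAc. Inhibition zone diameters are read after 24-72 h of incubation, with the time depending on the target organism.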

Pseudomonas aeruginosa = assay: Antibacterial activity against Pseudomonas aeruginosa after 24 to 72 hrs by disk diffusion method; type: functional; procedure, shortened: as §3
Staphylococcus aureus [2] = assay: Antibacterial activity against Staphylococcus aureus after 24 to 72 hrs by disk diffusion method; type: functional; procedure, shortened: as §3
Escherichia coli = assay: Antibacterial activity against Escherichia coli after 24 to 72 hrs by disk diffusion method; type: functional; procedure, shortened: as §3
[3] = Cytotoxicity against human MRC5 cells after 5 days by MTT assay; type: cell-based; conditions: read-out: LD50
Procedure, shortened: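 Human lung fibroblast MRC5 (nontumor) line in 96-well plates; modified Mossmann MTT colorimetric micromethod; compound tested up to a maximal concentration of 100 µg/mL.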

Row | Compound | MIC (Cryptococcus neoformans) [µg/mL] | MIC (Candida tropicalis) [µg/mL] | MIC (Nakaseomyces glabratus) [µg/mL] | CC50 (PC-3) [µg/mL] | CC50 (L1210) [µg/mL] | CC50 (MDA-MB-231) [µg/mL] | MIC (Staphylococcus aureus [1]) [µg/mL] | MIC (Enterococcus faecalis) [µg/mL] | MIC (Pseudomonas aeruginosa) [µg/mL] | MIC (Staphylococcus aureus [2]) [µg/mL] | MIC (Escherichia coli) [µg/mL] | CC50 at 120 h [3] [µg/mL]
1 | C[C@@H]1[C@H](O)[C@@H](C)/C=C/C=C/C=C/C=C/C=C/C=C/C=C/[C@H](O[C@@H]2O[C@H](C)[C@@H](O)[C@H](N)[C@@H]2O)C[C@@H]2O[C@](O)(C[C@@H](O)C[C@@H](O)[C@H](O)CC[C@@H](O)C[C@@H](O)CC(=O)O[C@H]1C)C[C@H](O)[C@H]2C(=O)O [AMPHOTERICIN B] | 140 (≈ 152 µM) | > 560 | 140 (≈ 152 µM) | – | – | – | – | – | – | – | – | –
2 | COc1cccc2c1C(=O)c1c(O)c3c(c(O)c1C2=O)C[C@@](O)(C(=O)CO)C[C@@H]3O[C@H]1C[C@H](N)[C@H](O)[C@H](C)O1 [DOXORUBICIN] | – | – | – | 0.19 (≈ 0.35 µM) | 0.02 (≈ 0.0368 µM) | 0.09 (≈ 0.166 µM) | – | – | – | – | – | –
3 | NC[C@H]1O[C@H](O[C@H]2[C@H](O)[C@@H](O[C@H]3O[C@H](CO)[C@@H](O)[C@H](N)[C@H]3O)[C@H](N)C[C@@H]2N)[C@H](O)[C@@H](O)[C@@H]1O [KANAMYCIN] | – | – | – | – | – | – | 14 (≈ 28.9 µM) | 560 (≈ 1160 µM) | 140 (≈ 289 µM) | 140 (≈ 289 µM) | 28 (≈ 57.8 µM) | –
4 | CC(=O)N1CCN(c2ccc(OCC3COC(Cn4ccnc4)(c4ccc(Cl)cc4Cl)O3)cc2)CC1 (configuration not stated) [KETOCONAZOLE] | 56 (≈ 105 µM) | 140 (≈ 263 µM) | 14 (≈ 26.3 µM) | – | – | – | – | – | – | – | – | –
5 | C=C1OC(=O)[C@]2(C1=O)[C@H](C)C=CC(=O)[C@H]2O [MYCOSPORULONE] | 280 (≈ 1260 µM) | 14 (≈ 63 µM) | 420 (≈ 1890 µM) | 2.6 (≈ 11.7 µM) | 0.3 (≈ 1.35 µM) | 7.7 (≈ 34.7 µM) | 14 (≈ 63 µM) | 280 (≈ 1260 µM) | 14 (≈ 63 µM) | 420 (≈ 1890 µM) | 14 (≈ 63 µM) | > 100
6 | CC(=O)O[C@H]1C(=O)[C@@]2(C)[C@H]([C@H](OC(=O)c3ccccc3)[C@]3(O)C[C@H](OC(=O)[C@H](O)[C@@H](NC(=O)c4ccccc4)c4ccccc4)C(C)=C1C3(C)C)[C@]1(OC(C)=O)CO[C@@H]1C[C@@H]2O [PACLITAXEL] | – | – | – | 0.0027 (≈ 0.00316 µM) | 0.014 (≈ 0.0164 µM) | 0.003 (≈ 0.00351 µM) | – | – | – | – | – | –
7 | CC1(C)S[C@@H]2[C@H](NC(=O)Cc3ccccc3)C(=O)N2[C@H]1C(=O)O [PENICILLIN G] | – | – | – | – | – | – | 560 (≈ 1670 µM) | 14 (≈ 41.9 µM) | 560 (≈ 1670 µM) | 14 (≈ 41.9 µM) | 560 (≈ 1670 µM) | –
8 | CN[C@@H]1[C@H](O[C@H]2[C@H](O[C@H]3[C@H](O)[C@@H](O)[C@H](N=C(N)N)[C@@H](O)[C@@H]3N=C(N)N)O[C@@H](C)[C@]2(O)C=O)O[C@@H](CO)[C@H](O)[C@H]1O [STREPTOMYCIN] | – | – | – | – | – | – | 14 (≈ 24.1 µM) | 420 (≈ 722 µM) | 140 (≈ 241 µM) | 420 (≈ 722 µM) | 28 (≈ 48.1 µM) | –
9 | NYSTATIN | 14 | 14 | 28 | – | – | – | – | – | – | – | – | –
